In publication PMC4351130 (Nature structural & molecular biology, 2015):

Assays:
[1] = co-administration with morphine; cited from earlier work
[2] = target: double δ-OR mutant Leu300^7.35Trp - Trp284^6.58Lys (human) (UniProt P41143)
μ-OR = details: cited from earlier work
human δ-OR = assay: δ-OR β-arrestin recruitment Tango assay; type: cell-based; details: normalized to DADLE, N = 3 in quadruplicate, Supplementary Fig. 5
Method in brief: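 Modified Tango β-arrestin recruitment format at human δ-OR. Values are mean ± SEM from three independent experiments, each run in quadruplicate.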

δ-OR = details: cited from earlier work

Oc1ccc2c3c1O[C@H]1c4[nH]c5ccccc5c4C[C@@]4(O)[C@@H](C2)N(CC2CC2)CC[C@]314 [naltrindole]
Effect on development of morphine-induced tolerance and dependence [1]: prevent the development of morphine-induced tolerance and dependence

DIPP-NH2, H-Dmt(1)-Tic(2)-Phe(3)-Phe(4)-NH2 (peptide)
fold decrease in affinity against the unmutated receptor [2]: > 100 fold

H-Dmt(1)-Tic(2)-Phe(3)-Phe(4)-NH2 [DIPP-NH2]
Functional activity in guinea pig ileum assay (μ-OR): μ-OR agonist
Agonist activity at δ-OR, β-arrestin pathway (human δ-OR): weak partial agonist activity
Functional activity in mouse vas deferens assay (δ-OR): δ-OR antagonist
